Key:
[1] = Half-life in mouse serum after oral administration of 100 mg/kg of dose; format: ADME, organism-based; parameters: dose 100 mg/kg, route oral
Summary of the method: (§1)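 Female NIH-Swiss mice, 24–28 g. Compounds dissolved in physiological saline at 15 mg/mL and given once, either intragastrically or iv via tail vein over 30 s, at 100 or 106.8 mg/kg (equimolar). Three mice per time point, killed by heart puncture under ether. Serum and brain stored at -20 °C. Brain homogenized 1:1 (g:mL) in isotonic phosphate buffer, pH 7.4. Analysis by reversed-phase HPLC with UV at 260 nm and an internal standard. Noncompartmental pharmacokinetics, AUC by Lagrange polynomial integration.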

Mus musculus [2] = test: Bioavailability in mouse serum after oral administration of 100 mg/kg of dose; format: ADME, organism-based; settings: in vivo
Mus musculus [3] = test: Apparent volume of distribution in mice after oral administration of 100 mg/kg of dose; format: ADME, organism-based; parameters: dose 100 mg/kg, route oral; settings: in vivo; summary of the method: as §1
Mus musculus [4] = test: Apparent clearance in mice after oral administration of 100 mg/kg of dose; format: ADME, organism-based; parameters: dose 100 mg/kg, route oral; settings: in vivo; summary of the method: as §1
[5] = Evaluated for the maximum serum concentration administered at 1 hour in mice; format: ADME, organism-based; settings: mouse
Summary of the method: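 Serum drug level in female NIH-Swiss mice after a single intragastric dose in saline, 100 mg/kg for the prodrug or an equimolar dose for the parent. Blood drawn by heart puncture under ether, three mice per time point. Serum analyzed by reversed-phase HPLC with UV at 260 nm; detection limit 50–100 ng/mL. Peak concentration read from the concentration–time profile and given as mean ± SD.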

Mus musculus [6] = test: Bioavailability in mouse serum after intravenous administration of equimolar doses of ( 2'F-ara-ddI + 2'F-ara-ddP); format: ADME, organism-based; settings: in vivo
Mus musculus [7] = test: Bioavailability in mouse brain after oral administration of equimolar doses of ( 2'F-ara-ddI + 2'F-ara-ddP); format: ADME, organism-based; settings: in vivo
Summary of the method: (§2)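 Single-dose pharmacokinetics in female NIH-Swiss mice given the compound in saline, either intragastrically or iv via tail vein over 30 s. Three mice sampled per time point. Serum or brain homogenate assayed by HPLC-UV at 260 nm. AUC calculated by Lagrange polynomial integration. Bioavailability taken as the ratio of oral to iv AUC.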

Mus musculus [8] = test: Bioavailability in mouse brain after intravenous administration of equimolar doses of ( 2'F-ara-ddI + 2'F-ara-ddP); format: ADME, organism-based; settings: in vivo
Mus musculus [9] = test: Bioavailability in mouse serum after oral administration of equimolar doses of ( 2'F-ara-ddI + 2'F-ara-ddP); format: ADME, organism-based; settings: in vivo
[10] = Half-life in mouse brain after intravenous administration of 100 mg/kg of dose
[11] = Apparent volume of distribution in mice after intravenous administration of 105.1 mg/kg of dose; format: ADME, organism-based; parameters: dose 105.1 mg/kg, route intravenous; settings: mouse, in vivo, read-out: Vss
Mus musculus [12] = test: Bioavailability in mouse brain after oral administration of 100 mg/kg of dose; format: ADME, organism-based; settings: in vivo; summary of the method: as §2
Mus musculus [13] = test: Bioavailability in mouse serum after intravenous administration of 105.1 mg/kg of dose; format: ADME, organism-based; settings: in vivo
Mus musculus [14] = test: Bioavailability in mouse brain after intravenous administration of 105.1 mg/kg of dose; format: ADME, organism-based; settings: in vivo
[15] = Half-life in mouse serum after intravenous administration of 100 mg/kg of dose
[16] = Bioavailability after oral administration of 100 mg/kg of dose in mouse; format: ADME, organism-based; settings: in vivo; summary of the method: as §2
[17] = Half-life in mouse brain after oral administration of 100 mg/kg of dose; format: ADME, organism-based; parameters: dose 100 mg/kg, route oral; summary of the method: as §1
Mus musculus [18] = test: Apparent clearance in mice after intravenous administration of 105.1 mg/kg of dose; format: ADME, organism-based; parameters: dose 105.1 mg/kg, route intravenous; settings: in vivo

Row | SMILES | half-life [1] | AUC (Mus musculus [2]) | Vss (Mus musculus [3]) | CI (Mus musculus [4]) | Cmax [5] | AUC (Mus musculus [6]) | AUC (Mus musculus [7]) | AUC (Mus musculus [8]) | AUC (Mus musculus [9]) | half-life [10] | Vd [11] | AUC (Mus musculus [12]) | AUC (Mus musculus [13]) | AUC (Mus musculus [14]) | half-life [15] | bioavailability [16] | half-life [17] | CI (Mus musculus [18])
1 | OCC1CC(F)C(n2cnc3c(O)ncnc32)O1 (configuration not stated) | 257 min | 154 uM L | 14.5 L/kg | 48 mL/min/kg | 48.1 µM | 132 uM L | 47.9 uM L | 48 uM L | 134 uM L | – | – | – | – | – | – | – | – | –
2 | OCC1CC(F)C(n2cnc3cncnc32)O1 (configuration not stated) | 47.4 min | 153 uM L | 2.32 L/kg | 48.3 mL/min/kg | – | – | – | – | – | 25.2 min | 1.12 L/kg | 32.3 uM L | 252 uM L | 120 uM L | 24 min | 60.7% | 39 min | 29.3 mL/min/kg
